# Measured values as given in ChEMBL document CHEMBL4145474, “Discovery of novel piperonyl derivatives as diapophytoene desaturase inhibitors for the treatment of methicillin-, vancomycin- and linezolid-resistant Staphylococcus aureus infections” (Eur J Med Chem, 2018).
# The source made the active and inactive calls. No cut-off for these calls is given here.
# How the values were obtained:
# Staphylococcus aureus [1] = experiment: Antibacterial activity against vancomycin-intermediate methicillin-resistant Staphylococcus aureus Mu50 infected in BALB/c mouse assessed as decrease in bacterial survival in mouse kidney at 0.1 to 0.4 mg, ip bid administered 4.5 days after 6 hrs bacterial infection measured after 90 hrs; type: functional, organism-based
# Outline: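 6–8-week-old female BALB/c mice (SPF) dosed intraperitoneally twice daily over 4.5 d at 0.1 or 0.4 mg/bid. Pre-treatment started before infection; post-treatment started 6 h after infection. Vancomycin and linezolid controls given as pre-treatment at 0.4 mg/bid. Retro-orbital inoculation: Mu50 1.1 × 10⁹ CFU, NRS271 1.8 × 10⁸ CFU. Kidneys and livers homogenised in PBS/0.01% Triton X-100 and plated on TSA for CFU.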
# Staphylococcus aureus [2] = experiment: Antibacterial activity against wild type Staphylococcus aureus Newman infected in BALB/c mouse assessed as decrease in bacterial load in mouse liver at 0.1 mg, ip bid administered 4.5 days after 6 hrs bacterial infection measured after 90 hrs relative to control; type: functional
# Outline: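 Female BALB/c mice, 6-8 weeks old, infected retro-orbitally with 2.2 × 10⁷ CFU S. aureus Newman. Intraperitoneal dosing in 12 intervals: pre-treatment groups received a total of 50 or 200 mg/kg starting before infection; post-treatment groups received a total of 39 or 156 mg/kg starting 6 h after infection. Vehicle was ddH₂O. At 90 h post-infection, liver or kidney was homogenized in PBS/0.01% Triton X-100 and plated on TSA for CFU.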
# [3] = Solubility of the compound in water by UV analysis; type: physicochemical
# Staphylococcus aureus [4] = experiment: Inhibition of pigmentation in methicillin/linezolid-resistant Staphylococcus aureus NRS271 after 48 hrs by spectrophotometric method; type: functional, organism-based; conditions: NRS271, 48 h
# Outline: (§1)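 Bacteria grown in 4 mL TSB for 48 h at 37 °C with compound serially diluted from DMSO, in duplicate; DMSO vehicle control and non-pigmented CrtN mutant as reference. Cells from 3 mL of culture washed twice with 0.01 M PBS and pigment extracted into methanol. Absorbance read at 450 nm; IC50 fitted from the concentration series.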
# [5] = target: T1, 4,4'-diapophytoene desaturase (4,4'-diaponeurosporene-forming) (Staphylococcus aureus (strain Newman)) (UniProt O07855); experiment: Inhibition of CrtN in methicillin-resistant Staphylococcus aureus USA300 LAC assessed as bacterial survival at 1 uM after 24 hrs by H2O2 killing assay (reference value: 29.67%)
# T1 sequence (whole entry): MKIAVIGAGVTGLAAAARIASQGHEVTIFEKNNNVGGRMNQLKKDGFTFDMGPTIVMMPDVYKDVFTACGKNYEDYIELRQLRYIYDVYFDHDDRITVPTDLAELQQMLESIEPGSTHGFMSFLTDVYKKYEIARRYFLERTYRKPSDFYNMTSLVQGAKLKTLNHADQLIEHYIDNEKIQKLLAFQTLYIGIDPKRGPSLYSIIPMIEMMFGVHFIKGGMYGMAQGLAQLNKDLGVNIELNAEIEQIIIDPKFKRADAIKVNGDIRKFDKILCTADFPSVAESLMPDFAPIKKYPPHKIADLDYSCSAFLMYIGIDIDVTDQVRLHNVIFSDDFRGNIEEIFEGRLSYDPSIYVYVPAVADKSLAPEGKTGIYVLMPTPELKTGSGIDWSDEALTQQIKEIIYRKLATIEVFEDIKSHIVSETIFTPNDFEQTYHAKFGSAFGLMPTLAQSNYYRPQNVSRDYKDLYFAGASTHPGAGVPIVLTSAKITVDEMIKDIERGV
# Staphylococcus aureus [6] = experiment: Inhibition of pigmentation in methicillin-resistant Staphylococcus aureus USA400 MW2 after 48 hrs by spectrophotometric method; type: functional, organism-based; conditions: USA400 MW2, 48 h; outline: as §1
# Staphylococcus aureus [7] = experiment: Inhibition of pigmentation in methicillin-resistant Staphylococcus aureus USA300 LAC after 48 hrs by spectrophotometric method; type: functional, organism-based; outline: as §1
# [8] = target: Voltage-gated inwardly rectifying potassium channel KCNH2 (Homo sapiens, UniProt Q12809); experiment: Inhibition of human ERG expressed in CHO cells at holding potential of -80 mV by whole cell Qpatch assay; type: cell-based
# Chain of Voltage-gated inwardly rectifying potassium channel KCNH2 (Q12809 whole entry): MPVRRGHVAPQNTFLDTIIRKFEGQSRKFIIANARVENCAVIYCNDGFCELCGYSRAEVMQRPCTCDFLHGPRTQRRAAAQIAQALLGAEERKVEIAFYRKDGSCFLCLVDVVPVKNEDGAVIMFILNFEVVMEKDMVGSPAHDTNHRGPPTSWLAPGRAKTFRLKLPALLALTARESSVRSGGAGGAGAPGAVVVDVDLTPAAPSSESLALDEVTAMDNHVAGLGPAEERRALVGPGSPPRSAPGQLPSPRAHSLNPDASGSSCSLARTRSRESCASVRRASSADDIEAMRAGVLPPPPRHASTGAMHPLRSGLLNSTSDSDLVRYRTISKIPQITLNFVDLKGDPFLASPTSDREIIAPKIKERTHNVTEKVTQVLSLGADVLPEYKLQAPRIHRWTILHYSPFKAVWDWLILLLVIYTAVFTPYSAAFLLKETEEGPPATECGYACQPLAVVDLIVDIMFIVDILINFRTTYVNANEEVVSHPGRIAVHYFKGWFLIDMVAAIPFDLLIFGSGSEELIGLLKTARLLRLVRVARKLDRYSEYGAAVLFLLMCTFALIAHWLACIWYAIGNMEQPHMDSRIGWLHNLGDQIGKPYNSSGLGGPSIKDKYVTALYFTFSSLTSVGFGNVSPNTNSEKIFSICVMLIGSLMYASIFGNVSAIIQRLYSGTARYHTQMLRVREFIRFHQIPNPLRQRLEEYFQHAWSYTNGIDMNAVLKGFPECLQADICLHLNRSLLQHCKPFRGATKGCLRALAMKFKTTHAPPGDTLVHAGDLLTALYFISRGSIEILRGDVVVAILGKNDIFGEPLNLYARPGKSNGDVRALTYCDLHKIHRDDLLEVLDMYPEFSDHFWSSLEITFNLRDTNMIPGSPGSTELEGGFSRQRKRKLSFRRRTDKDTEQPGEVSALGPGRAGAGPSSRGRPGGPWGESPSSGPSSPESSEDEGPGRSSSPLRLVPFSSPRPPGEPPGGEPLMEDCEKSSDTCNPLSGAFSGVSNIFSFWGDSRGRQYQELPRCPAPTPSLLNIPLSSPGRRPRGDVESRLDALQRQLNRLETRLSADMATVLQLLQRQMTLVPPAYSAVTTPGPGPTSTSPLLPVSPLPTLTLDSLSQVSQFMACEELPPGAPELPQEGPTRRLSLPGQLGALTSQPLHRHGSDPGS
smiles,measurement,setting,value
CN(C/C=C/C=C/c1ccc(C(F)(F)F)cc1F)Cc1ccc2c(c1)OCO2.Cl,Activity,Staphylococcus aureus [1],Active
same,Activity,Staphylococcus aureus [2],1.53 deltalog10CFU
same,solubility,[3],8690 µg/mL
same,IC50,Staphylococcus aureus [4],4.1 nM
same,Survival,[5],2.67%
same,IC50,Staphylococcus aureus [6],7.6 nM
same,IC50,Staphylococcus aureus [7],12.9 nM
same,IC50,[8],14 µM
